Test results from ChEMBL document CHEMBL1926564, “Design, synthesis and biological activity of original pyrazolo-pyrido-diazepine, -pyrazine and -oxazine dione derivatives as novel dual Nox4/Nox1 inhibitors” (Bioorg Med Chem, 2011).
Values belong to the molecule of their own block, whether it stands above or below them.

What was measured:
[1] = target: T1, NADPH oxidase 1 (Homo sapiens, UniProt Q9Y5S8); test: Antagonist activity at human NOX1 expressed in CHO cell membrane coexpressing tetracylin repressor assessed as inhibition of ROS production after 20 mins by cell-free amplex red assay; type: functional
T1 sequence (Q9Y5S8 whole entry): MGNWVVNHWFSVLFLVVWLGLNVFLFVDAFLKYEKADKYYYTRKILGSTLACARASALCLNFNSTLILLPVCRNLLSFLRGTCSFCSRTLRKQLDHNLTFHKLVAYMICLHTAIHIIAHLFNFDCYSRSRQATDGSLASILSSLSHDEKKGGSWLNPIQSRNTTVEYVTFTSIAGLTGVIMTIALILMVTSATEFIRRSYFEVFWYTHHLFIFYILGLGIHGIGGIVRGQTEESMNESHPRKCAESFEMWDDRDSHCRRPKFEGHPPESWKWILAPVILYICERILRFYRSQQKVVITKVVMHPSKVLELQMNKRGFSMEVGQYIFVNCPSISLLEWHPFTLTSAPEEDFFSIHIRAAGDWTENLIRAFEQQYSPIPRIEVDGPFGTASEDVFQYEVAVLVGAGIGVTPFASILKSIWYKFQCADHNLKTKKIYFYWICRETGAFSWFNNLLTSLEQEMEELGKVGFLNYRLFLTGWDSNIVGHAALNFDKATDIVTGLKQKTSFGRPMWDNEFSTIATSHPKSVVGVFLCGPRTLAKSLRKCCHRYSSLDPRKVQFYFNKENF
How it was run: (§1)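 Membranes from tetracycline-induced (24 h) Nox-expressing cells or human PMN (Nox2), sucrose-gradient purified; or xanthine oxidase. Incubated in PBS with Amplex Red, HRP and cofactors; NADPH (Nox) or xanthine starts ROS. Compound 1 nM–100 µM, 20 min at 37 °C, plate-reader. Background without membranes or agonist. Ki by Cheng-Prusoff; mean of ≥3 experiments in triplicate.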

[2] = target: T2, NADPH oxidase 2 (Homo sapiens, UniProt P04839); test: Antagonist activity at human NOX2 in human polymorphonuclear cell membrane assessed as inhibition of ROS production after 20 mins by cell-free amplex red assay; type: functional; how it was run: as §1
T2 sequence (P04839 whole entry): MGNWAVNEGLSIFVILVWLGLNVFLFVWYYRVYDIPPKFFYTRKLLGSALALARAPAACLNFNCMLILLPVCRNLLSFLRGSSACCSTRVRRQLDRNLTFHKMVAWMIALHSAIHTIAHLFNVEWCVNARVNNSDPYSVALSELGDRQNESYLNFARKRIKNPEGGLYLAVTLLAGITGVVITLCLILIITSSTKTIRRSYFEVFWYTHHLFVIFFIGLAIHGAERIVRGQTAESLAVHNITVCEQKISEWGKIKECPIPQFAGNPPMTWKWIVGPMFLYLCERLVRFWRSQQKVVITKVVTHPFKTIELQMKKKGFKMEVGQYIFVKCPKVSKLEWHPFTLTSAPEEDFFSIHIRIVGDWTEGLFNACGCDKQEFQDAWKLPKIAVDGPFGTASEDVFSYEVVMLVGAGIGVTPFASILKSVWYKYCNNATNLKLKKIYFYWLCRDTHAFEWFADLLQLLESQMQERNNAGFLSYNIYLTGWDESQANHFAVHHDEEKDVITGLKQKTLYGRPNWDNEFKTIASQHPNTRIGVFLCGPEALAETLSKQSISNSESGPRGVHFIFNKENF

[3] = target: T3, NADPH oxidase 4 (Homo sapiens, UniProt Q9NPH5); test: Antagonist activity at human NOX4 expressed in CHO cell membrane coexpressing tetracylin repressor assessed as inhibition of ROS production after 20 mins by cell-free amplex red assay; type: functional; details: in the assay text read “HEK293 cell membrane” for “CHO cell membrane”; how it was run: as §1
T3 sequence (Q9NPH5 whole entry): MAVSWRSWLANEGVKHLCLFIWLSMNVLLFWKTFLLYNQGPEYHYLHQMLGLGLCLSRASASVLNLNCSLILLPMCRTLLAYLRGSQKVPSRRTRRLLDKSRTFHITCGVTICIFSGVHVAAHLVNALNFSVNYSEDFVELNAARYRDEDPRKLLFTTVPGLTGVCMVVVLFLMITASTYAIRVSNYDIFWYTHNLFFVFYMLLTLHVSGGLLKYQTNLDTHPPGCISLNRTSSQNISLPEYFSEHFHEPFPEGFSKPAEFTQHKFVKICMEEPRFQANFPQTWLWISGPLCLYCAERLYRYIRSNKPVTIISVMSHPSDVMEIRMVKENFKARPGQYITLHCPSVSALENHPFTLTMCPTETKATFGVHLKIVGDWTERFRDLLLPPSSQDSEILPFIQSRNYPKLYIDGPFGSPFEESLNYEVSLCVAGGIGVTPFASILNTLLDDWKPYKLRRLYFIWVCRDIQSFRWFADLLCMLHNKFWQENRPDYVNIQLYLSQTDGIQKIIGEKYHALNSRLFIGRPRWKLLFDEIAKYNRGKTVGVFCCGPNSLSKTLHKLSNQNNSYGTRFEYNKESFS

[4] = target: T4, NADPH oxidase 5 (Homo sapiens, UniProt Q96PH1); test: Antagonist activity at human NOX5 assessed as inhibition of ROS production after 20 mins by cell-free amplex red assay; type: functional; how it was run: as §1
T4 sequence (Q96PH1 whole entry): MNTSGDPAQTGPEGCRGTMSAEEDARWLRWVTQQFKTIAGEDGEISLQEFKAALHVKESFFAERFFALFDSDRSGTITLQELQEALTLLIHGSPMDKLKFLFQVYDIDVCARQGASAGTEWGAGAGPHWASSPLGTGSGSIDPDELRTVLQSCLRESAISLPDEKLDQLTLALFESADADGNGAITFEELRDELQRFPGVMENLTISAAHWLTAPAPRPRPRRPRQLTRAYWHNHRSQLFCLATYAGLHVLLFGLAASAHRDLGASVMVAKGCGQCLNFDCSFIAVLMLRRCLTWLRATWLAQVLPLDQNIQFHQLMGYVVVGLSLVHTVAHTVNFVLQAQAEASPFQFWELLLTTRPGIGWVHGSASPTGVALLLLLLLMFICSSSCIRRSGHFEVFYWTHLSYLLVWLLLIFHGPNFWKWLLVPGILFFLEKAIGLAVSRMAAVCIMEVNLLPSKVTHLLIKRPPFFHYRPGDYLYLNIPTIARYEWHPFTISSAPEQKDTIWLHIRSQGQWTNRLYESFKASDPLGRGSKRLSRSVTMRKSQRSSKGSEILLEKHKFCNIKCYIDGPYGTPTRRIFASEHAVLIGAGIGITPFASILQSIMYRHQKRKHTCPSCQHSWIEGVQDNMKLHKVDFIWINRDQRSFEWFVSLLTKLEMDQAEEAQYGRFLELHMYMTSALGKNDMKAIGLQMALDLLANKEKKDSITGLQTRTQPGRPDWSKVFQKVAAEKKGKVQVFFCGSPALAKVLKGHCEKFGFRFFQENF

[5] = Clearance in human liver microsomes assessed per mg of protein at 0.5 uM; type: ADME, Microsome; details: read-out: CLH
How it was run: (§2)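 Pooled rat (male Sprague Dawley) or human (mixed-sex) liver microsomes at 0.5 mg/mL final, 0.1 M phosphate pH 7.4, compound 0.5 µM final, 0.25% DMSO, 37 °C; 1 mM NADPH starts reaction. Sampled 0–45 min, methanol quench with internal standard, LC/MS-MS; intrinsic clearance from compound loss.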

[6] = Clearance in Sprague-Dawley rat liver microsomes assessed per mg of protein at 0.5 uM; type: ADME, Microsome; details: read-out: CLH; how it was run: as §2
[7] = Lipophilicity, log D of the compound at pH 7.4; type: physicochemical; details: buffer
[8] = Fraction unbound in rat plasma containing 50% plasma protein; type: ADME, cell-free
How it was run: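 Rat plasma protein binding in 50% plasma; fraction unbound reported.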

[9] = Apparent permeability across human Caco2 cells at 10 uM after 2 hrs; type: ADME, cell-based; details: Caco-2
How it was run: (§3)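 Caco-2 monolayers grown 20 days, TEER >800 ohm·cm². Compound 10 µM final in HBSS pH 6.5 (1% DMSO), dosed apical (A→B) or basolateral (B→A), 2 h at 37 °C; both compartments sampled, LC–MS/MS cassette analysis with 5-point calibration.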

[10] = Efflux ratio of apparent permeability across human Caco2 cells at 10 uM after 2 hrs; type: ADME, cell-based; details: Caco-2; how it was run: as §3
[11] = species: Homo sapiens; test: Selectivity ratio of Ki for human NOX2 to Ki for human NOX4
How it was run: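 Ratio of Ki values from the Amplex Red membrane ROS assay (PMN membranes for Nox2, Nox4-overexpressing membranes), NADPH-triggered, 1 nM–100 µM, 20 min at 37 °C; Ki via Cheng-Prusoff.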

Compound: COc1cccc(CN2CCCn3c(c4c(=O)n(-c5ccccc5OC)[nH]c4cc3=O)C2)c1
Ki [1]: 212 nM
Ki [2]: 820 nM
Ki [3]: 131 nM
Ki [4]: 690 nM

Compound: O=c1c2c3n(c(=O)cc2[nH]n1-c1ccccc1Cl)CCCN(Cc1ccc(Cl)cc1)C3
microsomal CLint at 0.5 µM [5]: 77.3 µL/min/mg
Ki [1]: 95 nM
Ki [2]: 1260 nM
Ki [3]: 103 nM
microsomal CLint at 0.5 µM [6]: 152 µL/min/mg
Ki [4]: 585 nM
logD [7]: 2.76

Compound: COc1ccc(CN2CCCn3c(c4c(=O)n(-c5ccccc5Cl)[nH]c4cc3=O)C2)cc1
Ki [1]: 184 nM
Ki [2]: 780 nM
Ki [3]: 116 nM
Ki [4]: 690 nM

Compound: O=c1c2c3n(c(=O)cc2[nH]n1-c1ccccc1Cl)CCCN(Cc1cccc(Cl)c1)C3
microsomal CLint at 0.5 µM [5]: 81.4 µL/min/mg
Ki [1]: 104 nM
Ki [2]: 1150 nM
Ki [3]: 101 nM
microsomal CLint at 0.5 µM [6]: 153 µL/min/mg
Ki [4]: 475 nM
logD [7]: 2.76

Compound: COc1ccccc1CN1CCCn2c(c3c(=O)n(-c4ccccc4Cl)[nH]c3cc2=O)C1
Ki [1]: 133 nM
Ki [2]: 1760 nM
Ki [3]: 111 nM
Ki [4]: 740 nM

Compound: Cl.O=c1c2c3n(c(=O)cc2[nH]n1-c1ccccc1Cl)CCCN(Cc1cccnc1)C3
microsomal CLint at 0.5 µM [5]: 21 µL/min/mg
fraction unbound [8]: 0.029
Ki [1]: 208 nM
Ki [2]: 1370 nM
Ki [3]: 94 nM
microsomal CLint at 0.5 µM [6]: 31.1 µL/min/mg
Papp at 2 h, 10 µM [9]: 1 ×10⁻⁶ cm/s
efflux ratio at 2 h, 10 µM [10]: 18.7
Ki [4]: 1150 nM
logD [7]: 0.92

Compound: COc1cccc(CN2CCCn3c(c4c(=O)n(-c5ccccc5Cl)[nH]c4cc3=O)C2)c1.Cl
microsomal CLint at 0.5 µM [5]: 35 µL/min/mg
fraction unbound [8]: 0.901
Ki [1]: 113 nM
Ki [2]: 1200 nM
Ki [3]: 112 nM
microsomal CLint at 0.5 µM [6]: 60.1 µL/min/mg
Papp at 2 h, 10 µM [9]: 22.3 ×10⁻⁶ cm/s
efflux ratio at 2 h, 10 µM [10]: 1.91
Ki [4]: 730 nM
logD [7]: 1.99

Compound: O=c1c2c3n(c(=O)cc2[nH]n1-c1ccccc1Cl)CCCNC3
Ratio Ki [11]: 4.2
Ki [1]: 119 nM
Ki [2]: 365 nM
Ki [3]: 87 nM
Ki [4]: 360 nM

Next, values leading:

Ki [1]: 398 nM
Ki [2]: 2020 nM
Ki [3]: 142 nM
Ki [4]: 1420 nM
Compound: O=c1c2c3n(c(=O)cc2[nH]n1-c1ccccc1Cl)CCN(Cc1ccccc1)C3

Ki [1]: 218 nM
Ki [2]: 645 nM
Ki [3]: 144 nM
Ki [4]: 670 nM
Compound: COc1ccccc1-n1[nH]c2cc(=O)n3c(c2c1=O)CN(Cc1ccccc1)CCC3

Ki [1]: 200 nM
Ki [2]: 1020 nM
Ki [3]: 111 nM
Ki [4]: 955 nM
Compound: O=c1c2c3n(c(=O)cc2[nH]n1-c1ccccc1Cl)CCCN(Cc1ccoc1)C3

Ki [1]: 148 nM
Ki [2]: 1280 nM
Ki [3]: 103 nM
Ki [4]: 590 nM
Compound: CC(C)(C)OC(=O)N1CCCn2c(c3c(=O)n(-c4ccccc4Cl)[nH]c3cc2=O)C1

Ki [1]: 173 nM
Ki [2]: 433 nM
Ki [3]: 156 nM
Ki [4]: 490 nM
Compound: O=c1c2c3n(c(=O)cc2[nH]n1-c1ccccc1Cl)CCOC3

microsomal CLint at 0.5 µM [5]: 87.1 µL/min/mg
Ki [1]: 87 nM
Ki [2]: 1160 nM
Ki [3]: 76 nM
microsomal CLint at 0.5 µM [6]: 164 µL/min/mg
Ki [4]: 615 nM
logD [7]: 2.76
Compound: O=c1c2c3n(c(=O)cc2[nH]n1-c1ccccc1Cl)CCCN(Cc1ccccc1Cl)C3

microsomal CLint at 0.5 µM [5]: 15.7 µL/min/mg
fraction unbound [8]: 0.069
Ki [1]: 217 nM
Ki [2]: 510 nM
Ki [3]: 93 nM
microsomal CLint at 0.5 µM [6]: 32.1 µL/min/mg
Papp at 2 h, 10 µM [9]: 1.4 ×10⁻⁶ cm/s
efflux ratio at 2 h, 10 µM [10]: 16.8
Ki [4]: 610 nM
logD [7]: 0.33
Compound: COc1ccccc1-n1[nH]c2cc(=O)n3c(c2c1=O)CN(Cc1ccccn1)CCC3.Cl
